Paper PMC4650901 (Scientific Reports, 2014)

Tests used:
HELF cells = assay: MTT assay, normal counterpart cell line HELF; assay type: cell-based; conditions: Homo sapiens, 24 h, read-out: IC50 HELF
Method in brief: (§1)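 Cells grown in RPMI 1640 with 10% heat-inactivated FBS and penicillin/streptomycin at 37°C, 5% CO2. Plated at 1 × 10^4/well overnight, then treated 24 h with graded test compound (DMSO stock diluted in medium, 0.1% DMSO final; vehicle control 0.1% DMSO). MTT added 4 h in phenol-red-free, serum-free medium; formazan dissolved in DMSO; A492. IC50 = concentration giving 50% growth inhibition; ≥3 repeats.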

AGS cells = assay: MTT assay for cell viability/proliferation, AGS; assay type: cell-based; conditions: Homo sapiens, 24 h, read-out: IC50 AGS
Method in brief: as §1

HepG2 cells [1] = assay: MTT assay for cell viability/proliferation, HepG2; assay type: cell-based; conditions: Homo sapiens, HepG2, 24 h; for IC50: read-out: IC50 HepG2; for IC80: read-out: IC80 of glycolysis inhibitors
HeLa cells = assay: MTT assay for cell viability/proliferation, HeLa; assay type: cell-based; conditions: Homo sapiens, 24 h, read-out: IC50 HeLa
Method in brief: as §1

[2] = test system: four cancer cell lines (HepG2, AGS, A-375, HeLa); assay: MTT assay, range over four cancer cell lines; assay type: cell-based; conditions: Homo sapiens, read-out: IC50 to suppress cell proliferation
Method in brief: as §1

A-375 cells = assay: MTT assay for cell viability/proliferation, A-375; assay type: cell-based; conditions: Homo sapiens, A-375, 24 h, read-out: IC50 A-375
Method in brief: as §1

HepG2 cells [3] = assay: Annexin V-FITC/PI double staining, HepG2; assay type: cell-based, human; conditions: HepG2, 24 h, single drug 2-DG (Fig. 5b: 40 mM)
Method in brief: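 HepG2 cells exposed 24 h to test compound, 2-DG, or both. 3 × 10^5 cells harvested, PBS-washed twice, stained with Annexin V-FITC and PI for 15 min in the dark, then analysed by flow cytometry. Quadrants: Annexin V−/PI− healthy, V+/PI− early apoptotic, V+/PI+ late apoptotic/necrotic, V−/PI+ necrotic. Three experiments.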

HepG2 cells [4] = assay: Intracellular ATP, luciferase-luciferin assay; assay type: cell-based, human; conditions: HepG2, 24 h of treatment (method: 12-h incubation)
Method in brief: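 HepG2 cells seeded at 3 × 10^5/well and grown 24 h. Then incubated 12 h with 2-DG (0, 10, 20, 40 mM), test compound (0, 2, 4, 6 μM) or combinations (10 + 2, 20 + 4, 40 + 6). Cells PBS-washed, lysed on ice, and ATP read by luciferase–luciferin luminescence. Values normalised to protein and expressed as % of control mean.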

HepG2 cells [5] = assay: Lactate production assay; assay type: cell-based, human; conditions: HepG2, 24 h; UA-4 2, 4 and 6 μM
Method in brief: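 HepG2 cells (3 × 10^5/well) treated 24 h with 2-DG (0, 10, 20, 40 mM), test compound (0, 2, 4, 6 μM) or combinations (10 + 2, 20 + 4, 40 + 6). Lactate in culture supernatant measured by kit at OD 530 nm and normalised to cell number. Medium background subtracted; means ± SD of triplicate wells.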

caspase-3 = assay: Caspase-3 activity assay in HepG2 lysates; assay type: cell-based, human; conditions: HepG2, 24 h; 2-DG 10, 20 mM; UA-4 2, 4 μM; 10 + 2, 20 + 4
Method in brief: (§2)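 Lysates were prepared from HepG2 cells treated 24 h with 2-DG (0, 10, 20 mM), test compound (0, 2, 4 μM) or combinations (10 + 2, 20 + 4). Lysates were incubated 4 h at 37°C with pNA substrate: Ac-DEVD-pNA (caspase-3), Ac-IETD-pNA (caspase-8) or Ac-LEHD-pNA (caspase-9). Absorbance at 405 nm, normalised to protein concentration.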

hexokinase (HK) = assay: Hexokinase activity assay in HepG2 cells; assay type: cell-based, human; conditions: HepG2, 24 h
caspase-8 = assay: Caspase-8 activity assay in HepG2 lysates; assay type: cell-based, human; conditions: HepG2, 24 h; 2-DG 10, 20 mM; UA-4 2, 4 μM; 10 + 2, 20 + 4
Method in brief: as §2

caspase-9 = assay: Caspase-9 activity assay in HepG2 lysates; assay type: cell-based, human; conditions: HepG2, 24 h; 2-DG 10, 20 mM; UA-4 2, 4 μM; 10 + 2, 20 + 4
Method in brief: as §2

HepG2 cells [6] = assay: Cell cycle analysis by flow cytometry; assay type: cell-based, human; conditions: HepG2, 24 h
Method in brief: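 Treatments: A-375 cells with test compound at 0, 1, 3, 5 μM; HepG2 cells untreated, 2-DG 20 mM, test compound 4 μM, or 20 mM + 4 μM; all 24 h. 1 × 10^6 cells washed twice in PBS and fixed overnight in 70% ice-cold ethanol. Stained 30 min at 4°C in the dark with 1% Triton X-100, 0.01% RNase, 0.05% PI. Flow cytometry, three experiments.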

Structure (SMILES)	IC50 (AGS cells) [µM]	IC50 (HepG2 cells [1]) [µM]	IC50 (HeLa cells) [µM]	IC50 (A-375 cells) [µM]	IC50 (HELF cells) [µM]	IC80 (HepG2 cells [1]) [µM]	further results
O=CC[C@@H](O)[C@H](O)[C@H](O)CO [Compound 2-DG, 2-Deoxy-D-glucose]						50000	apoptosis (HepG2 cells [3]): 13.7%; intracellular ATP concentration (in words) (HepG2 cells [4]): slightly decreased; lactate production (in words) (HepG2 cells [5]): decreased lactate production; activity of caspase-3 (caspase-3): dose-dependently increased; total hexokinase (HK) activity (in words) (hexokinase (HK)): reduce the activity of hexokinase; activity of caspase-8 (caspase-8): dose-dependently increased; activity of caspase-9 (caspase-9): dose-dependently increased; cell cycle arrest (in words) (HepG2 cells [6]): cell cycle arrest in G2/M
c1ccc([C@H]2CN3CCSC3=N2)cc1 [LM, levamisole]						2500	
N[C@@H](CS)C(=O)O [L-Cys, L-cysteine]						15000	

The next lines start with results.

IC50 (AGS cells) [µM]	IC50 (HepG2 cells [1]) [µM]	IC50 (HeLa cells) [µM]	IC50 (A-375 cells) [µM]	Structure (SMILES)	IC50 (HELF cells) [µM]	IC80 (HepG2 cells [1]) [µM]	further results
43.2 ± 2.13	68.8 ± 3.71	33.1 ± 0.63	57.6 ± 3.21	C[C@H]1[C@H](C)CC[C@]2(C(=O)O)CC[C@]3(C)C(=CC[C@@H]4[C@@]5(C)CC[C@H](O)C(C)(C)[C@@H]5CC[C@]43C)[C@H]12 [UA, 3β-hydroxy-urs-12-en-28-oic acid]	21.3 ± 1.76		IC50 [2]: 33.1 to 68.8 µM
9.24 ± 0.13	10.32 ± 0.02	6.62 ± 0.21	8.56 ± 0.07	CC(=O)O[C@H]1C(=O)[C@@]2(C)[C@H]([C@H](OC(=O)c3ccccc3)[C@]3(O)C[C@H](OC(=O)[C@H](O)[C@@H](NC(=O)c4ccccc4)c4ccccc4)C(C)=C1C3(C)C)[C@]1(OC(C)=O)CO[C@@H]1C[C@@H]2O [Paclitaxel]	7.17 ± 0.08		
